Source: PubChem
PRMT1 FP inh: inhibitors of human PRMT1; Q99873; recombinant PRMT1, activity-based probe fluorescence polarization; inhibition, % at 2.79 µM; 370,000 tested, 1.3% active;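 active = inhibition above about 21% made by adding two undisclosed values, limit read from the data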
Target sequence (Q99873 whole entry, looked up): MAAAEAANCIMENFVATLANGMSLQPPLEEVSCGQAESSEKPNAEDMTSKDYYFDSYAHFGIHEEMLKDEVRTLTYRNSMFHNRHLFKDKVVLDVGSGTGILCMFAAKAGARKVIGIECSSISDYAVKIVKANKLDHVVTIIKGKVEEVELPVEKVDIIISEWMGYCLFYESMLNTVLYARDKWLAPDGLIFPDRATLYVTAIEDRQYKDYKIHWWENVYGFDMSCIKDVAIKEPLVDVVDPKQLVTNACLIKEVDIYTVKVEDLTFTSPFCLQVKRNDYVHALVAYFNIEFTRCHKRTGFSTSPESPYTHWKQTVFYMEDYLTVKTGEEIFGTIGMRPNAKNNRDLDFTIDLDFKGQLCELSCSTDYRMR
SIAE primary: inhibitors of human sialic acid acetylesterase SIAE; Q9HAT2; SIAE FP-Rh probe binding, fluorescence polarization; inhibition, % at 9.66 µM; 370,000 tested, 0.69% active; AID 1053197;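 active = inhibition above a cutoff: mean of compounds within the control limits plus 3 SD of those, cut at about 17% in these data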;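 note: 0% = plate median of compound wells and 100% = probe without SIAE protein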
TCR CD3 inh: blocks the human TCR-CD3 interaction | TAMRA-labeled TCR probe fluorescence, biochemical | inhibition, % at 9.4 µM | 360,000 tested, 0.37% active; in the data active = inhibition above about 19%;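 note: recombinant mutant TCR 2C K166C tagged with TAMRA read by polarization; 0% = receptor in buffer alone and 100% = receptor with positive control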
ABHD4 inh: inhibits mouse alpha/beta hydrolase domain 4; inhibition, % at 8.92 µM; purified mABHD4, FP-Rh probe fluorescence polarization; AID 720543; Q8VD66; 370,000 tested, 0.54% active;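 active = inhibition exceeding the mean over every tested compound plus 3 SD, cut at about 30% in these data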;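 note: 0% = plate median of compound wells and 100% = S159A mutant with DMSO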
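Assay system: mouse ABHD4 enzyme, wild type / Also added: fluorescent activity-based probe FP-Rh / Doses: single nominal dose of 8.92 µM, 0.89% DMSO final / Timing: 45 min compound pre-incubation plus 60 min probe step, 25 °C / Signal: FP readout, ex 525 nm / em 598 nm / Control set: S159A mutant/DMSO as 100%, compound-well median as 0%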
HTRA1 inh: inhibitors of human serine peptidase HTRA1 | recombinant HTRA1, FP-rhodamine activity-based probe, fluorescence polarization | inhibition, % at 5.96 µM | 340,000 tested, 0.5% active; in the data active = inhibition above about 36%;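 note: 0% = enzyme with DMSO and 100% = wells lacking enzyme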
PRMT1 confirm: PRMT1 (human) inhibition, FP confirmation. shares compounds with PRMT1 FP inh. recombinant His-PRMT1, activity-based probe fluorescence polarization. inhibition, % at 2.79 µM. 3,300 tested, 42% active;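 active = mean inhibition across replicates above the hit cutoff derived for the earlier primary screen, cut at about 22% in these data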
An asterisk follows results filed as active; . = no result given. A selection: hits, their analogues and other compounds. The true share with any hit is near 2.6%.

SMILES	PRMT1 FP inh	SIAE primary	TCR CD3 inh	ABHD4 inh	HTRA1 inh	PRMT1 confirm
Fc1ccc2nc(-c3ccc(CN4CCC5(CC4)CNc4ccccc45)cc3)c(-c3ccccc3)nc2c1	3	0	-6	7	.	.
Cc1nc2ccc(S(=O)(=O)NC(C(=O)N3CCCC3)C(C)C)cc2s1 (stereo unspecified)	1	2	1	0	5	.
O=C(CNC(=O)c1cccs1)NCC(=O)OCC(=O)c1ccc([N+](=O)[O-])cc1	70*	-3	-9	7	6	41*
CC1(C)CC(=O)C(C=Nc2cccnc2/N=C/C2=C(O)CC(C)(C)CC2=O)=C(O)C1	25*	3	1	7	2	-2
Cc1cccc(NC(=O)c2cccc(C(=O)Nc3cccc(C)c3)n2)c1	-3	-6	5	-5	3	.
CCN(CC)c1ccc(/C=C2/SC(=O)N(C(C)C)C2=O)o1	27*	7	6	4	-6	-54
Cc1cc(C)c(OCC(=O)OC(C)C(=O)N2CCc3ccccc32)c(C)c1 (stereo unspecified)	-2	1	3	-5	-12	.
C[C@@H]1CN([C@H](C)CO)C(=O)CCCn2cc(nn2)CO[C@H]1CN(C)S(=O)(=O)c1ccc(Cl)cc1	2	2	3	8	.	.
CC(=O)Nc1ccc(S(=O)(=O)N2CCC(C(=O)NCc3ccncc3)CC2)cc1	1	0	3	-2	4	.
O=C1CC(N2CCC(O)(c3ccc(Br)cc3)CC2)C(=O)N1c1ccc(Cl)cc1 (stereo unspecified)	33*	-1	-4	5	-1	0
COc1ccc(/C=N/Nc2nc(-c3cccc(S(=O)(=O)N4CCCC4)c3)cs2)cc1OC	3	1	-2	8	-2	.
CCNc1nc(NC(C)(C)C)nc(N2CCCC2)n1	32*	4	2	8	0	3
Cc1ccc(S(=O)(=O)N2C[C@H]3C(=O)C[C@@H](c4cccc(Cl)c4)N(S(=O)(=O)c4ccc(C)cc4)[C@H]3C[C@H]2c2ccccc2)cc1	-1	-5	-2	4	-23	.
COC(=O)C1=C(Nc2ccccc2NC(=O)c2ccccc2C(=O)O)CSC1	26*	5	6	8	-3	6
Cc1ccc(N2C(=O)C3C4C=CC(CNC(=S)Nc5ccc(F)cc5)(O4)C3C2=O)cc1 (stereo unspecified)	80*	3	-2	1	-8	41*
O=C(O)C1CCCCC1C(=O)Nc1ccc(S(=O)(=O)N2CCOCC2)cc1 (stereo unspecified)	2	9	-1	-3	5	.
CCN(C(=O)COC(=O)CSc1ccc(F)cc1)c1c(N)n(Cc2ccccc2)c(=O)[nH]c1=O	-1	1	3	3	-3	.
CN1C2C=CC(=O)C1C1C(=O)N(c3ccccc3)C(=O)C12 (stereo unspecified)	28*	1	-4	-1	.	2
CCOc1ccccc1N1C(=O)CC(Sc2n[nH]c(-c3ccccc3)n2)C1=O (stereo unspecified)	73*	-2	-3	1	6	78*
NC(=O)COC(=O)c1cc(-c2ccco2)nc2ccccc12	28*	-6	-10	14	12	7
O=C(N/N=C\c1ccc([N+](=O)[O-])o1)c1cncc(Br)c1	34*	13	19	28	15	6
O=C1NC(=S)S/C1=C\c1ccc(SCc2ccccc2)o1	64*	-10	4	-16	-32	15
N#Cc1c(-c2cccc(Br)c2)cc(-c2ccco2)[nH]c1=O	33*	0	0	11	15	10
CC(=C/c1ccccc1)/C=N/n1c(-c2ccco2)n[nH]c1=S	32*	1	0	11	2	18
CC(=O)NC12CC3CC(C1)CC(C(=O)N1CCN(S(=O)(=O)c4cccc(C(F)(F)F)c4)CC1)(C3)C2	4	8	3	0	6	.
SMILES	PRMT1 FP inh	SIAE primary	TCR CD3 inh	ABHD4 inh	HTRA1 inh	PRMT1 confirm
Cc1nnc(C)n1/N=C/c1c(O)ccc2ccccc12	1	-4	4	-3	4	.
CCOc1ccc(NC(=O)C(=O)NCCN2CCN(C(=O)c3ccc(C)cc3)CC2)cc1	3	-3	-2	6	-1	.
COc1ccc(Cl)cc1S(=O)(=O)N1CCC(C(=O)NCc2ccccn2)CC1	1	6	1	5	6	.
CN1C2=N[C@@H](c3ccc(Br)cc3)CC(=O)N2/C(=C\c2ccccc2)[C@@H]1c1ccccc1	8	-1	.	-6	.	.
COc1ccc(-c2cc(=O)oc3cc(OC(C)C(=O)NCCCn4ccnc4)ccc23)cc1 (stereo unspecified)	-10	3	0	-1	-1	.
Cc1ccc(NS(=O)(=O)c2cccc(C(=O)NNC(=O)c3ccco3)c2)c(C)c1	0	2	6	0	-1	.
COc1ccc(/C=C/C(=O)NC(=S)Nc2ccc(S(=O)(=O)N=C(N)N)cc2)cc1OC	-2	-127	3	-12	-20	.
COc1ccccc1C(=O)N/C(=C\c1cn(S(=O)(=O)N(C)C)c2ccccc12)C(=O)N1CCCC1	-2	-2	-4	13	-3	.
CCN(CC)C(=O)Oc1ccc2c(c1)O/C(=C\c1ccco1)C2=O	16	-4	-6	21	0	.
O=C1/C(=C\c2cccnc2)Sc2ccccc21	31*	-22	-11	-2	-7	4
O=C1CSC(=S)N1N=Cc1ccccc1O	53*	4	1	15	8	74*
Cc1ccc(C)c(SCC(=O)N(C)CC(=O)Nc2ccc(N3CCOCC3)cc2)c1	6	0	0	4	-2	.
COc1ccc(NC(=O)Cc2nnc(SCC(=O)NC3CCCC3)n2C)cc1	-1	2	3	-3	5	.
CC(=O)NCCN=Cc1sc2ccccc2c1O	40*	-7	-5	-3	-4	30*
CCOc1ccc(N2C(=O)CC(NCC#N)C2=O)cc1 (stereo unspecified)	33*	2	1	4	0	46*
Cc1ccccc1/C=N/n1c(COc2ccccc2)n[nH]c1=S	-1	11	3	-4	-2	.
Cc1ccc(/C=C2/NC(=O)N(Cc3ccc(Br)cc3)C2=O)o1	80*	2	0	16	4	10
CSc1nc(=S)cc(C)[nH]1	83*	6	8	7	-4	89*
CS(=O)(=O)Nc1ccc2c(c1)[C@@H]1C[C@@H](CC(=O)NCc3cccnc3)O[C@H](CO)[C@@H]1O2	3	10	-6	-8	4	.
O=C(NCc1ccccn1)c1cccc(S(=O)(=O)Nc2ccc(SC(F)F)cc2)c1	78*	0	-2	-14	0	40*
Cc1ccccc1N1C(=O)CC(N2CCC(C(N)=O)CC2)C1=O (stereo unspecified)	73*	-1	-3	6	-3	-3
S=C1SCN(Cc2ccccn2)CN1Cc1ccco1	30*	9	5	6	1	13
Cc1ccc2c(c1)C(N1CCCC1=O)CC(c1ccco1)N2 (stereo unspecified)	25*	1	1	1	-5	6
COC[C@@H]1CCCN1c1ccc2c(c1)O[C@H](COCc1ccccc1)CN([C@@H](C)c1ccccc1)S2(=O)=O	6	-1	-8	-7	.	.
